Source: ChEMBL document CHEMBL4680084, “New β-Lactam Derivatives Modulate Cell Adhesion and Signaling Mediated by RGD-Binding and Leukocyte Integrins” (J Med Chem, 2016)
Active and inactive are the calls of the source. The calls are words filed in the database; no cut-off is given here.

Columns and labels:
Integrin alpha-V/beta-6 [1] = biological target: T1, Integrin alpha-V/beta-6 (Homo sapiens, UniProt P06756+P18564); assay: Inhibition of fibronectin binding to alphaVbeta6 isolated form human HT-29 cells incubated for 1 hr by […] competitive solid-phase binding assay; assay type: tissue-based
Integrin alpha-V/beta-5 [2] = biological target: T2, Integrin alpha-V/beta-5 (Homo sapiens, UniProt P06756+P18084); assay: Inhibition of fibrinogen binding to alphaVbeta5 isolated form human mCf7 cells incubated for 1 hr by […] competitive solid-phase binding assay
MCF7 = assay: Toxicity in human MCF7 cells assessed as induction of cell necrosis and/or apoptosis incubated for 3 hrs by annexin V-PE and 7-AAD staining based by flow cytometry; settings: mcf7, 3 h
Outline: (§1)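 After 3 h incubation, cells resuspended in complete medium and stained with annexin V-PE/7-AAD reagent for 20 min at room temperature in the dark. Flow cytometry sorted cells into viable, early apoptotic and late apoptotic/necrotic populations.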

Integrin alpha-5/beta-1 [3] = biological target: T3, Integrin alpha-5/beta-1 (Homo sapiens, UniProt P05556+P08648); assay: Agonist activity at alpha5beta1 in human K562 cells assessed as increase in cell adhesion to fibronectin pre-incubated for 30 mins and further incubated for 1 hr by nitrophenyl-N-acetyl-beta-D-glucosaminide substrate based chromogenic assay; settings: filed as agonist, time 90.0 min
Outline: (§2)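 Compound or methanol vehicle pre-incubated with cells for 30 min at room temperature. Cells then plated on wells coated overnight at 4 °C with fibronectin 10 µg/mL (SK-MEL-24, K562, HT-29) or fibrinogen 10 µg/mL (MCF7, HEL). Seeding was 50,000 cells/well, or 100000 for HEL. Adhesion ran 1 h at room temperature. Wells washed with 1% BSA/PBS. Adherent cells read by hexosaminidase substrate, absorbance 405 nm. Quadruplicate, at least three repeats.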

Integrin alpha-V/beta-3 [4] = biological target: T4, Integrin alpha-V/beta-3 (Homo sapiens, UniProt P05106+P06756); assay: Inhibition of fibronectin binding to human recombinant alphaVbeta3 expressed in HEK293 cells incubated for 1 hr by […] competitive solid-phase binding assay; assay type: cell-based
[5] = biological target: T5, Integrin alpha-L/beta-2 (LFA-1) (Homo sapiens, UniProt P05107+P20701); assay: Agonist activity at alphaLbeta2 in human Jurkat E6.1 cells assessed as increase in cell adhesion to ICAM1 pre-incubated for 30 mins before ICAM1 and further incubated for 30 mins by […]; assay type: cell-based
Outline: (§3)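 Jurkat E6.1 cells labelled with CellTracker green CMFDA (12.5 µM, 30 min, 37 °C), washed, then pre-incubated 30 min at 37 °C with compound or methanol. Plated at 500,000/well on VCAM-1 (α4β1) or ICAM-1 (αLβ2) coated wells (5 µg/mL) for 30 min at 37 °C. Cells lysed in 0.5% Triton X-100; fluorescence read Ex485/Em535. Quadruplicate, at least three repeats.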

Integrin alpha-4/beta-1 [6] = biological target: T6, Integrin alpha-4/beta-1 (Homo sapiens, UniProt P05556+P13612); assay: Antagonist activity at alpha4beta1 in human Jurkat E6.1 cells assessed as reduction in VCAM-1 induced ERK1/2 phosphorylation at 1 to 100 nM by Western blot analysis; assay type: cell-based; settings: filed as antagonist, dose 1-100 nM
Integrin alpha-V/beta-6 [7] = biological target: T1, Integrin alpha-V/beta-6; assay: Antagonist activity at alphaVbeta6 in human HT-29 cells assessed as reduction in cell adhesion to fibronectin pre-incubated for 30 mins before fibronectin and further incubated for 1 hr by nitrophenyl-N-acetyl-beta-D-glucosaminide substrate based chromogenic assay
Outline: as §2, with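 “BSA/PBS.” for “BSA/PBS. Adherent cells read by hexosaminidase substrate, absorbance 405 nm.”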

Integrin alpha-5/beta-1 [8] = biological target: T3, Integrin alpha-5/beta-1; assay: Agonist activity at alpha5beta1 in human K562 cells assessed as increase in cell adhesion to fibronectin pre-incubated for 30 mins before fibronectin and further incubated for 1 hr by nitrophenyl-N-acetyl-beta-D-glucosaminide substrate based chromogenic assay; outline: as §2
[9] = biological target: T7, Integrin alpha-IIb/beta-3 (Homo sapiens, UniProt P05106+P08514); assay: Agonist activity at alpha2bbeta3 in human K562 cells assessed as increase in cell adhesion to fibrinogen pre-incubated for 30 mins and further incubated for 1 hr in presence of alpha2bbeta3 antagonist Tirofiban by nitrophenyl-N-acetyl-beta-D-glucosaminide substrate based chromogenic assay; settings: filed as agonist, time 90.0 min
HEL = assay: Toxicity in human HEL cells assessed as induction of cell necrosis and/or apoptosis incubated for 3 hrs by annexin V-PE and 7-AAD staining based by flow cytometry; outline: as §1
Integrin alpha-4/beta-1 [10] = biological target: T6, Integrin alpha-4/beta-1; assay: Inhibition of fibronectin binding to […] isolated from human Jurkat E6.1 cells incubated for 1 hr by scintillation-proximity assay based competitive solid-phase binding assay; assay type: tissue-based
Integrin alpha-5/beta-1 [11] = biological target: T3, Integrin alpha-5/beta-1; assay: (§4) Agonist activity at alpha5beta1 in human K562 cells assessed as increase in cell adhesion to fibronectin at 10 ug/ml pre-incubated for 30 mins and further incubated for 1 hr in presence of integrin antagonist c(-RGDfV) by nitrophenyl-N-acetyl-beta-D-glucosaminide substrate based chromogenic assay; settings: dose 10.0 µg/ml, time 90.0 min
Outline: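 Agonist-coated wells (10 µg/mL in methanol). Cells pre-treated 10 min before plating with neutralizing anti-α5, anti-αv or anti-α4 antibody (10 µg/mL), or pre-incubated with c(-RGDfV) (1 µM). K562 plated at 50,000/well and Jurkat E6.1 at 500,000/well. Adhesion quantified as in the standard assay.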

[12] = biological target: T7, Integrin alpha-IIb/beta-3; assay: Agonist activity at alpha2bbeta3 in human HEL cells assessed as increase in cell adhesion to fibrinogen pre-incubated for 30 mins before fibrinogen and further incubated for 1 hr by nitrophenyl-N-acetyl-beta-D-glucosaminide substrate based chromogenic assay
Outline: as §2, with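 “BSA/PBS.” for “BSA/PBS. Adherent cells read by hexosaminidase substrate, absorbance 405 nm.”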

Integrin alpha-5/beta-1 [13] = biological target: T3, Integrin alpha-5/beta-1; assay: Inhibition of fibronectin binding to alpha5beta1 isolated from human K562 cells incubated for 1 hr by […] competitive solid-phase binding assay; assay type: tissue-based
Outline: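 Plates coated overnight at 4 °C in carbonate buffer pH 9.6 with fibronectin 0.5 µg/mL (αvβ3, αvβ6, α5β1), fibrinogen 10 µg/mL (αIIbβ3, αvβ5) or ICAM-1 (αLβ2). Blocked 1 h in buffer containing Ca/Mg/Mn 1 mM each and 1% BSA. Purified integrin (3–10 µg/mL) incubated with compound (10⁻⁴–10⁻¹⁰ M) 1 h at room temperature. Bound integrin detected with primary antibody then AlexaFluor488 secondary, Ex485/Em535. Duplicate, at least three repeats.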

Integrin alpha-5/beta-1 [14] = biological target: T3, Integrin alpha-5/beta-1; assay: as §4, with “pre-incubated for 30 mins” left out, “of neutralizing antibody against the alpha5” for “of”, “subunit” for “antagonist c(-RGDfV)”; settings: dose 10.0 µg/ml, time 90.0 min
Integrin alpha-V/beta-3 [15] = biological target: T4, Integrin alpha-V/beta-3; assay: Agonist activity at alphaVbeta3 in human SK-MEL-24 cells assessed as increase in cell adhesion to fibronectin pre-incubated for 30 mins before fibronectin and further incubated for 1 hr by nitrophenyl-N-acetyl-beta-D-glucosaminide substrate based chromogenic assay; outline: as §2
K562 = assay: Toxicity in human K562 cells assessed as induction of cell necrosis and/or apoptosis incubated for 3 hrs by annexin V-PE and 7-AAD staining based by flow cytometry; settings: k562, 3 h; outline: as §1
Integrin alpha-V/beta-5 [16] = biological target: T2, Integrin alpha-V/beta-5; assay: Agonist activity at alphaVbeta5 in human MCF7 cells assessed as increase in cell adhesion to fibrinogen pre-incubated for 30 mins before fibrinogen and further incubated for 1 hr by nitrophenyl-N-acetyl-beta-D-glucosaminide substrate based chromogenic assay; outline: as §2
HT-29 = assay: Toxicity in human HT-29 cells assessed as induction of cell necrosis and/or apoptosis incubated for 3 hrs by annexin V-PE and 7-AAD staining based by flow cytometry; settings: ht-29, 3 h; outline: as §1
[17] = biological target: T5, Integrin alpha-L/beta-2 (LFA-1); assay: Antagonist activity at alphaLbeta2 in human Jurkat E6.1 cells assessed as reduction in cell adhesion to ICAM1 pre-incubated for 30 mins before ICAM1 and further incubated for 30 mins by […]; assay type: cell-based; outline: as §3
[18] = biological target: T7, Integrin alpha-IIb/beta-3; assay: Antagonist activity at alpha2bbeta3 in human HEL cells assessed as reduction in cell adhesion to fibrinogen pre-incubated for 30 mins before fibrinogen and further incubated for 1 hr by nitrophenyl-N-acetyl-beta-D-glucosaminide substrate based chromogenic assay
Outline: as §2, with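 “BSA/PBS.” for “BSA/PBS. Adherent cells read by hexosaminidase substrate, absorbance 405 nm.”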

SK-MEL-24 = assay: Toxicity in human SK-MEL-24 cells assessed as induction of cell necrosis and/or apoptosis incubated for 3 hrs by annexin V-PE and 7-AAD staining based by flow cytometry; settings: sk-mel-24, 3 h; outline: as §1
Integrin alpha-4/beta-1 [19] = biological target: T6, Integrin alpha-4/beta-1; assay: Antagonist activity at alpha4beta1 in human Jurkat E6.1 cells assessed as reduction in cell adhesion to VCAM1 pre-incubated for 30 mins before VCAM1 and further incubated for 30 mins by […]; assay type: cell-based
Integrin alpha-5/beta-1 [20] = biological target: T3, Integrin alpha-5/beta-1; assay: Agonist activity at alpha5beta1 in human K562 cells assessed as assessed as increase in ERK1/2 phosphorylation at 1 to 100 nM by Western blot analysis; assay type: cell-based; settings: filed as agonist, dose 1-100 nM

Cc1ccccc1NC(=O)N1C(=O)CC1CC(=O)NCCC(=O)O (stereo not given)
IC50 (Integrin alpha-V/beta-6 [1]): 23.4 nM | IC50 (Integrin alpha-V/beta-5 [2]): 634 nM | Activity (MCF7): Non-Toxic | Activity (Integrin alpha-5/beta-1 [3]): Dose-dependent effect | IC50 (Integrin alpha-V/beta-3 [4]): 116 nM | EC50 [5]: > 5000 nM | Activity (Integrin alpha-4/beta-1 [6]): Dose-dependent effect | IC50 (Integrin alpha-V/beta-6 [7]): 44.4 nM | EC50 (Integrin alpha-5/beta-1 [8]): 49 nM | Activity [9]: Active | Activity (HEL): Non-Toxic | IC50 (Integrin alpha-4/beta-1 [10]): 12.4 nM | Activity (Integrin alpha-5/beta-1 [11]): inactive | EC50 [12]: > 5000 nM | IC50 (Integrin alpha-5/beta-1 [13]): 36 nM | Activity (Integrin alpha-5/beta-1 [14]): inactive | EC50 (Integrin alpha-V/beta-3 [15]): 187 nM | Activity (K562): Non-Toxic | EC50 (Integrin alpha-V/beta-5 [16]): 670 nM | Activity (HT-29): Non-Toxic | IC50 [17]: > 5000 nM | IC50 [18]: > 5000 nM | Activity (SK-MEL-24): Non-Toxic | IC50 (Integrin alpha-4/beta-1 [19]): 17.4 nM | Activity (Integrin alpha-5/beta-1 [20]): Dose-dependent effect
